According to ChEMBL document CHEMBL1125426, “Muscarinic receptor subtype specificity of (N,N-dialkylamino)alkyl 2-cyclohexyl-2-phenylpropionates: cylexphenes (cyclohexyl-substituted aprophen analogues)” (J Med Chem, 1992):

Assays:
[1] = target: T1, Muscarinic acetylcholine receptor M1 (Homo sapiens, UniProt P11229); assay: Antimuscarinic potency and subset specificity was characterised by its inhibition of the [3H]NMS Binding to Muscarinic acetylcholine receptor M1 subtype
T1 sequence (P11229 whole entry): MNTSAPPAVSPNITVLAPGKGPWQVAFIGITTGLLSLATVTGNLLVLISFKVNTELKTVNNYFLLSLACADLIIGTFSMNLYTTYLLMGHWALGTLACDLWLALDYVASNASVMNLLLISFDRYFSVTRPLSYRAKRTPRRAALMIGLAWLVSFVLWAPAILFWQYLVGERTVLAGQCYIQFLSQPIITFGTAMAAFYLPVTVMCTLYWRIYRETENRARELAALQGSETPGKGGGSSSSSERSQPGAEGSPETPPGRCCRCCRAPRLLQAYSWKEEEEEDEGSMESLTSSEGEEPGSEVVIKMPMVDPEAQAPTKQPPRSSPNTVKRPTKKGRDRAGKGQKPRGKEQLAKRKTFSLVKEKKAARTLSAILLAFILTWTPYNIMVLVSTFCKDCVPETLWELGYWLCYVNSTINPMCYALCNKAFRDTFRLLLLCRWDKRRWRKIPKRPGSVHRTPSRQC
Method in brief: (§1)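 Membranes, by hypotonic lysis (2 mM Tris-HCl pH 7.2, 1 mM EDTA) and 50000g spins, from A9 L cells stably carrying cloned brain m1 or m3, heart (M2) or NG108-15 cells (M4). 150-300 µg protein incubated 60 min at 37 °C in PBS pH 7.2 with 0.5 nM [3H]NMS and varied compound levels. Filtration and scintillation counting. Nonspecific binding taken with 1 µM atropine. Ki from LIGAND with KD 235 (m1), 426 (M2), 164 (m3), 144 (M4) pM. Three to six experiments.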

[2] = target: T2, Muscarinic acetylcholine receptor M2 (Homo sapiens, UniProt P08172); assay: Antimuscarinic potency and subset specificity was characterised by its inhibition of the [3H]NMS Binding to Muscarinic acetylcholine receptor M2 subtype; method in brief: as §1
T2 sequence (P08172 whole entry): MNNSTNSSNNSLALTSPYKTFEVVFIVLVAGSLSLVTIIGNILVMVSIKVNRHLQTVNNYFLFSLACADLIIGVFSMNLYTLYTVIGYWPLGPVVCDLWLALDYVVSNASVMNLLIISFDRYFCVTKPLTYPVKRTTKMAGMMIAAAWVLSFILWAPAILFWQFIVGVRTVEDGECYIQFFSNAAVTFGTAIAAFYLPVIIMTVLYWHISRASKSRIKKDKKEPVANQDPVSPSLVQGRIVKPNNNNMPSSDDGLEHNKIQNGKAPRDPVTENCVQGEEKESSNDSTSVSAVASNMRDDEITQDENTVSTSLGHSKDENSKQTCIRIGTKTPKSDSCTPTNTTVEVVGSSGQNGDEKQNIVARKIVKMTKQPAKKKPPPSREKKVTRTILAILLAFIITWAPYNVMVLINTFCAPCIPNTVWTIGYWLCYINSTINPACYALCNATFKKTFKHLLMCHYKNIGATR

[3] = target: T3, Muscarinic acetylcholine receptor M3 (Homo sapiens, UniProt P20309); assay: Antimuscarinic potency and subset specificity was characterised by its inhibition of the [3H]NMS Binding to Muscarinic acetylcholine receptor M3 subtype
Method in brief: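 Membranes from A9 L cells stably transfected with cloned m3 receptor (brain library), lysed in 2 mM Tris-HCl pH 7.2/1 mM EDTA, centrifuged 50000g. 150-300 µg protein incubated 60 min, 37 °C with 0.5 nM [3H]NMS plus varied compound concentrations in PBS pH 7.2; filtration, scintillation counting. Nonspecific binding: 1 µM atropine. Ki via LIGAND using KD 164 pM; mean of 3-6 experiments ± SD.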

[4] = target: T4, Muscarinic acetylcholine receptor M4 (Homo sapiens, UniProt P08173); assay: Antimuscarinic potency and subset specificity was characterised by its inhibition of the [3H]NMS Binding to Muscarinic acetylcholine receptor M4 subtype; method in brief: as §1
T4 sequence (P08173 whole entry): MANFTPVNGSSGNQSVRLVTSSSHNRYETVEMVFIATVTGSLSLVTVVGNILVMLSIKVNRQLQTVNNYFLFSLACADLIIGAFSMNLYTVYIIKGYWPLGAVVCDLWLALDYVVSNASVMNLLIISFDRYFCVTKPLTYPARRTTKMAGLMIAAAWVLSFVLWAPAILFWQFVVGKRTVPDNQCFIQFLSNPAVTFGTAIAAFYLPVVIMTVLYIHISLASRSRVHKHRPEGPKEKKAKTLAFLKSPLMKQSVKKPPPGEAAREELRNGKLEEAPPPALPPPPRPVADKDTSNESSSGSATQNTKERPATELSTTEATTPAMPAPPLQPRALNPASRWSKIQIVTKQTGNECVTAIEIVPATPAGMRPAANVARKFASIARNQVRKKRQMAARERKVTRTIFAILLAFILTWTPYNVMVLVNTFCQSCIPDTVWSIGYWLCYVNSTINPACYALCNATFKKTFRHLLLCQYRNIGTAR

[5] = Selectivity ratio relative to atropine is [(atropine IC50 value for pancreas)/(compound IC50 value for pancreas)] / [(atropine KB value for ileum) /(compound KB value for ileum)]; format: tissue-based
Method in brief: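 Rat pancreatic acini from male Sprague-Dawley rats, collagenase digested, exposed to 10^-5 M carbachol with varied compound levels. […] Ileum KB comes from Schild plots on male guinea pig distal ileum at 37 °C, ACh-induced isometric contraction, compound added 30 s before ACh. Ratio as printed, referenced to atropine.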

[6] = target: Muscarinic acetylcholine receptor M1 and M3 (Homo sapiens) (UniProt P20309+P11229); assay: Selectivity index is defined as the ratio of Ki value for m1 receptor / Ki value for m3 receptor; format: protein assay
[7] = Selectivity index is defined as the ratio of Ki value for m3 receptor / Ki value for M4 receptor
[8] = target: T3, Muscarinic acetylcholine receptor M3; assay: Antimuscarinic potency and subset specificity was characterised by its inhibition of the [3H]NMS Muscarinic acetylcholine receptor M3 subtype; method in brief: as §1
[9] = target: T1, Muscarinic acetylcholine receptor M1; assay: Antimuscarinic potency and subset specificity was characterised by inhibition of the [3H]NMS Binding to Muscarinic acetylcholine receptor M1 subtype; method in brief: as §1
[10] = target: T2, Muscarinic acetylcholine receptor M2; assay: Antimuscarinic potency and subset specificity was characterised by inhibition of the [3H]NMS Binding to Muscarinic acetylcholine receptor M2 subtype; method in brief: as §1

T3 sequence (P20309 whole entry): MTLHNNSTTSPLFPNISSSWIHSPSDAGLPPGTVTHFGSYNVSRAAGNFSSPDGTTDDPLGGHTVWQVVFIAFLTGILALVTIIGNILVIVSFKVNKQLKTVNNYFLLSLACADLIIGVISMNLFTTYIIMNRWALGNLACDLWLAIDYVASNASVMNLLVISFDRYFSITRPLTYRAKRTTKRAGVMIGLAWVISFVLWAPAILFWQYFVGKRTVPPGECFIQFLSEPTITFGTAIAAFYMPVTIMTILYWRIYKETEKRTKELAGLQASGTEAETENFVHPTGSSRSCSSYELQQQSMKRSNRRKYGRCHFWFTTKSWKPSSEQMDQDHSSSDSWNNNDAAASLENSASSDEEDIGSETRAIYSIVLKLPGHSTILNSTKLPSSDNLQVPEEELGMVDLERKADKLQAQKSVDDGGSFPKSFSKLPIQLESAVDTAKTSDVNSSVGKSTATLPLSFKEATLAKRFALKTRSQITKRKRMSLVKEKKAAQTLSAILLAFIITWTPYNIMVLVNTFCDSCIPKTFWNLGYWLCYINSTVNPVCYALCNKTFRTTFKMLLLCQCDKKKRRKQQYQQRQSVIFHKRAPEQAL
Muscarinic acetylcholine receptor M1 and M3 (Homo sapiens), sequence (P20309 whole entry, looked up, one chain of several): as the sequence (P20309 whole entry) above

Row | SMILES | Ki [1] [nM] | Ki [2] [nM] | Ki [3] [nM] | Ki [4] [nM] | Selectivity [5] | Selectivity ratio [6] | Selectivity ratio [7] | Ki [8] [nM] | Ki [9] [nM] | Ki [10] [nM]
1 | CN(C)CCCOC(=O)C(C)(c1ccccc1)C1CCCCC1 (centres undefined) | 1.9 | 26.9 | 1.7 | 1.5 | 30.8 | 0.9 | 0.9 | – | – | –
2 | CCN(CC)CCCCOC(=O)C(C)(c1ccccc1)C1CCCCC1 (centres undefined) | 111 | 248 | 160 | 209 | – | – | – | – | – | –
3 | CCN(CC)CCCOC(=O)C(C)(c1ccccc1)C1CCCCC1 (centres undefined) | 2.9 | 19.7 | 4 | 4.6 | 19.1 | 1.4 | 1.2 | – | – | –
4 | CCN(CC)CCCCCOC(=O)C(C)(c1ccccc1)C1CCCCC1 (centres undefined) | 298 | 246 | 178 | 173 | 11.5 | 0.6 | 1 | – | – | –
5 | CCN(CC)CCOC(=O)C(C)(c1ccccc1)C1CCCCC1 (centres undefined) | 4 | 23.4 | – | 18.5 | 16.7 | 2.5 | 1.9 | 9.9 | – | –
6 | CCN(CC)CCOC(=O)C(C)(c1ccccc1)c1ccccc1 [APROFENE] | – | – | – | 7.4 | – | – | – | – | 2.1 | 9.3
7 | CN(C)CCCCOC(=O)C(C)(c1ccccc1)C1CCCCC1 (centres undefined) | 40.7 | 258 | 31.2 | 65.6 | – | – | – | – | – | –
